Assay results from ChEMBL document CHEMBL1127600, “Mercaptoacyl amino acid inhibitors of atriopeptidase. 1. Structure-activity relationship studies of methionine and S-alkylcysteine derivatives” (J Med Chem, 1994).

Legend:
[1] = biological target: T1, Angiotensin-converting enzyme (Oryctolagus cuniculus, UniProt P12822); experiment: Tested in vitro for its inhibitory activity against angiotensin converting enzyme
T1 sequence (P12822 whole entry): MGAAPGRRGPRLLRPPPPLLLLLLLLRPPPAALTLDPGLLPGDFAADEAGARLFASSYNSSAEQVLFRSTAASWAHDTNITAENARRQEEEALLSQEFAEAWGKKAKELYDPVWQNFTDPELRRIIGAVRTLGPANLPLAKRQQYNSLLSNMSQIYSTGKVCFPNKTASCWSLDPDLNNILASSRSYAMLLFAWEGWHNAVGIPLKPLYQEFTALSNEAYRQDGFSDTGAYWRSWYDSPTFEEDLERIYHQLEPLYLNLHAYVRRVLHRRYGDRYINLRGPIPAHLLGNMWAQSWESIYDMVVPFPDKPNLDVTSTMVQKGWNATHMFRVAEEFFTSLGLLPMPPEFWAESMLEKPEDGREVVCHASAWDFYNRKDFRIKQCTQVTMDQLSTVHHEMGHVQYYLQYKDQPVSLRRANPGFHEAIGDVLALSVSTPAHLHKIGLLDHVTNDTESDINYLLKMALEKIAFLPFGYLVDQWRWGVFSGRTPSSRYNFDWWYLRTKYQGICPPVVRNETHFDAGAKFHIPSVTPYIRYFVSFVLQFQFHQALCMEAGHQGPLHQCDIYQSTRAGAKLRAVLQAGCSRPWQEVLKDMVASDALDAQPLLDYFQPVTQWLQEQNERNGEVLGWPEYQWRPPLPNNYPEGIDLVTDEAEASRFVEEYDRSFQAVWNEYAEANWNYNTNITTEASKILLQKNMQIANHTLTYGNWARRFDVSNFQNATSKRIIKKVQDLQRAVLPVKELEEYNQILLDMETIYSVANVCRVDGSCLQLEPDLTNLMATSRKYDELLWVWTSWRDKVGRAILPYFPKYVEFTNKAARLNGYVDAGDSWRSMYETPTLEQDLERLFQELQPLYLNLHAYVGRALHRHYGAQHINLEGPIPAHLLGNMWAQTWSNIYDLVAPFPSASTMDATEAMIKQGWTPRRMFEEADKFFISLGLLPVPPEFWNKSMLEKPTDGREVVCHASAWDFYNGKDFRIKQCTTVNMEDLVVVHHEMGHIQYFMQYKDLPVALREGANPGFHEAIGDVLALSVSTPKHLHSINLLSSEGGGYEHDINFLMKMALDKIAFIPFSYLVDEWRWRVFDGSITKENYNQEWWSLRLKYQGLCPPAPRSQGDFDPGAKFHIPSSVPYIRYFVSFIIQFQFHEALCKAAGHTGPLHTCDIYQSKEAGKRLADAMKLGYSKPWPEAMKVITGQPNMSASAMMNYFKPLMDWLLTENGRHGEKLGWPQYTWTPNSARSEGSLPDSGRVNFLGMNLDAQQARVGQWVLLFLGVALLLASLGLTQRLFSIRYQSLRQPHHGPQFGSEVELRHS

[2] = biological target: T2, Neprilysin (Oryctolagus cuniculus, UniProt P08049); experiment: In vitro inhibitory activity against neutral endopeptidase (NEP)
T2 sequence (P08049 whole entry): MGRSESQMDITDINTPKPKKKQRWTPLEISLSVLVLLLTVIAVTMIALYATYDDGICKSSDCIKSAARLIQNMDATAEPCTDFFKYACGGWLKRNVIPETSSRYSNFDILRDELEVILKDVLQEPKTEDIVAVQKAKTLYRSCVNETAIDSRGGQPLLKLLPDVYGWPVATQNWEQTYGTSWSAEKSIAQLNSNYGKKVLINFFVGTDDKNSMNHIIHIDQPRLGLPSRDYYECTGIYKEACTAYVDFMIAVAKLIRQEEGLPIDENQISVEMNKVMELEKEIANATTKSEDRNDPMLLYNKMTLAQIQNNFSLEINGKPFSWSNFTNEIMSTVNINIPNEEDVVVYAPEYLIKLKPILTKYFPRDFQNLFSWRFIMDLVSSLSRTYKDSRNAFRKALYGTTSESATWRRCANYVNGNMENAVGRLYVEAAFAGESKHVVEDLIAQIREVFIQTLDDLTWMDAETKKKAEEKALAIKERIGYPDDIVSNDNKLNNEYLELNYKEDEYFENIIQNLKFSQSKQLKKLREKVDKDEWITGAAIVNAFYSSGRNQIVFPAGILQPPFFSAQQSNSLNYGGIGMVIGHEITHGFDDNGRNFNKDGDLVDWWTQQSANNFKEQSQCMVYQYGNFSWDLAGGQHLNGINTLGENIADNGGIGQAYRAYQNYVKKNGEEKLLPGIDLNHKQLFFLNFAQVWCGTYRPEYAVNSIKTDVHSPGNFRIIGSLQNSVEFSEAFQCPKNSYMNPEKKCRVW
In short: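 Purified rabbit kidney NEP (EC 24.11) was the enzyme source, with [³H]Leu-enkephalin as the substrate.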

[3] = system: Rattus norvegicus; experiment: In vivo potentiation of ANF induced hypotension in rat, following subcutaneous dose of 30 mg/kg; assay type: functional
In short: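 Conscious male SHR (270–300 g) had caudal artery and jugular vein cannulae placed under ether. After at least 90 min of stabilization, ANF 103-125 or 99-126 was given as an iv bolus at a submaximal dose. 60–90 min later, drug or vehicle (0.2% aqueous methylcellulose with 20% Tris-HCl) was given sc. ANF was repeated 15 min after dosing, and the response was compared with vehicle controls. Values are means of four or more animals.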

[4] = system: Rattus norvegicus; experiment: Tested for in vivo Antihypertensive activity in DOCA rat by giving peroral dose of 30 mg/kg; assay type: functional; settings: route oral
In short: (§1)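 Male Sprague-Dawley rats (100–150 g) had DOCA-Na hypertension induced and were used 17–21 days later if mean BP was >150 mmHg. Rats were not fasted. Mean BP was recorded after 90-min equilibration. Dosing was sc in TRIS buffer (2 mL/kg) or po in 0.4% aqueous methylcellulose (4 mL/kg). The maximum BP fall over 4 h versus vehicle controls was taken, averaged over four or more animals.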

[5] = system: Rattus norvegicus; experiment: Tested for in vivo Antihypertensive activity in DOCA rat by giving subcutaneous dose of 30 mg/kg; assay type: functional; in short: as §1
[6] = system: Rattus norvegicus; experiment: Tested for in vivo Antihypertensive activity in DOCA rat by giving peroral dose of 10 mg/kg; assay type: functional; settings: route oral; in short: as §1

Structure (SMILES) | IC50 [1] [nM] | IC50 [2] [nM] | Delta blood pressure [3] [mmHg] | Delta blood pressure [4] [mmHg] | Delta blood pressure [5] [mmHg] | Delta blood pressure [6] [mmHg] | Delta blood pressure ([3]; 30 mg/kg) [mmHg]
Cc1ccc(CSC[C@@H](NC(=O)[C@H](CS)Cc2ccc(-c3ccccc3)cc2)C(=O)O)cc1 | > 1000 | 290 | 0 | – | – | – | –
Cc1ccc(CSC[C@@H](NC(=O)[C@H](CS)Cc2ccc3ccccc3c2)C(=O)O)cc1 | – | – | 0 | – | – | – | –
CCSCC[C@@H](NC(=O)[C@@H](CS)Cc1ccccc1)C(=O)O | 215 | 5 | 20 | – | – | – | –
CSC[C@@H](NC(=O)[C@@H](CS)Cc1ccccc1)C(=O)O | 77 | 1.5 | 30 | 0 | – | – | –
CSCC[C@@H](NC(=O)[C@@H](CSC(=O)c1ccccc1)Cc1ccccc1)C(N)=O | – | – | – | – | 0 | – | –
CSCC[C@@H](NC(=O)C(CSC(C)=O)Cc1ccccc1)C(=O)N1CCOCC1 (stereo partly drawn) | – | > 300 | 24 | – | – | 20 | –
CSCC[C@@H](NC(=O)[C@H](CS)Cc1ccccc1)C(N)=O | > 1000 | 94 | – | – | – | – | –
CSCC[C@@H](NC(=O)C1(CS)CCCC1)C(=O)O | 700 | 3.5 | – | – | 24 | – | –
O=C(N[C@H](CSCc1ccccc1)C(=O)O)[C@@H](CS)Cc1ccc(Cl)cc1 | 44 | 3 | 19 | 20 | – | – | –
CSCC[C@@H](NC(=O)[C@@H](CS)CCc1ccccc1)C(=O)O | 150 | 60 | – | – | – | 18 | –
CSCC[C@@H](NC(=O)[C@H](CS)Cc1ccccc1)C(=O)O | > 1000 | 3.5 | 50 | – | – | 30 | –
CCOC(=O)CNC(=O)[C@@H](CCSC)NC(=O)C(CSC(C)=O)Cc1ccccc1 (stereo partly drawn) | – | > 300 | – | – | – | 0 | –
Cc1ccc(CSC[C@@H](NC(=O)[C@@H](CS)Cc2ccccc2)C(N)=O)cc1 | – | > 300 | 0 | – | – | – | –
O=C(N[C@H](CSC(c1ccccc1)(c1ccccc1)c1ccccc1)C(=O)O)C(CS)Cc1ccccc1 (stereo partly drawn) | > 1000 | 274 | 0 | – | – | – | –
O=C(N[C@H](CSCc1ccccc1)C(=O)O)[C@H](CS)Cc1ccc(Cl)cc1 | > 1000 | 147 | 0 | – | – | – | –
O=C(N[C@H](CSCc1ccccc1)C(=O)O)C(CS)Cc1ccccc1 (single isomer, unassigned) | 1250 | 14 | – | 18 | – | – | 19
CCCC(CS)C(=O)N[C@H](CSCC)C(=O)O (stereo partly drawn) | 1000 | > 300 | – | – | – | – | –
CC(C)(C)SC[C@@H](NC(=O)[C@H](CS)Cc1ccccc1)C(=O)O | 640 | 231 | 0 | – | – | – | –
CSCC[C@@H](NC(=O)[C@@H](CS)Cc1ccccc1)C(N)=O | > 1000 | 76 | 26 | – | – | – | –
